From ChEMBL document CHEMBL1145951, “Phenethyl amides as novel noncovalent inhibitors of hepatitis C virus NS3/4A protease: discovery, initial SAR, and molecular modeling” (J Med Chem, 2003)
pIC50, pKi: −log10 of the molar value. Starred links: 1 amine or outer side, 2 acyl side, 3 side chain; linkers in the order of their positions; H or OH if unused. Non-standard residues stand in square brackets, D forms with d. Residues, ends and D or L forms follow the SMILES beside them. ξ: configuration not given here. *: point of attachment. Dip = N[C@H](C(=O)O)C(c1ccccc1)c1ccccc1; X4 = O=C(C(=O)[*:2])[C@H](CC(F)F)N[*:1]; X1 = O=C(NOCc1ccccc1)[C@H](CC(F)F)N*; Abu(4,4-F2) = N[C@@H](CC(F)F)C(=O)O; N(Me)CH2CH2Ph = CN(CCc1ccccc1)*; Cha = N[C@@H](CC1CCCCC1)C(=O)O; NH(CH2)3Ph = c1ccc(CCCN*)cc1; NHPhenethyl = c1ccc(CCN*)cc1; X6 = c1ccc2c(c1)CC(N*)C2; ξE = NC(CCC(=O)O)C(=O)O; Cbz = O=C(OCc1ccccc1)*; Boc = CC(C)(C)OC(=O)*; NHBn = c1ccc(CN*)cc1; X2 = Clc1ccccc1CCN*; X5 = C1CCC(CCN*)CC1

What was measured:
[1] = target: Hepatitis C virus serine protease, NS3/NS4A (Hepatitis C virus, UniProt A3EZI9+D2K2A8); experiment: (§1) Inhibitory activity against Hepatitis C NS3/NS4A protease; format: protein-complex assay, Hepacivirus hominis
Outline: (§2)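 Enzyme was the HCV NS3 protease domain with an NS4A cofactor peptide. IC50 values are means of two independent experiments, or of three to four for some series.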

NS3 [2] = target: T1, NS3 (Hepatitis C virus, UniProt A3EZJ3, K136R); experiment: Binding affinity for NS3 protease K136R; parameters: species or system Hepacivirus hominis
NS3 [3] = target: T2, NS3 (Hepatitis C virus, UniProt A3EZJ3); experiment: Binding affinity for wild type NS3 protease; parameters: species or system Hepacivirus hominis
Outline: (§3)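 Protease domain of HCV NS3 with NS4A cofactor peptide. Ki found from steady-state kinetics as reversible competitive inhibition. A second Ki was calculated from pre-steady-state displacement of an active-site fluorescent probe, using k_off/k_on.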

NS3 [4] = target: T3, NS3 (Hepatitis C virus, UniProt A3EZJ3, K136M); experiment: Binding affinity NS3 protease K136M; parameters: species or system Hepacivirus hominis
NS3 [5] = target: T3, NS3; experiment: Binding affinity for enzyme K136M; parameters: species or system Hepacivirus hominis
Neutrophil elastase = target: T4, Neutrophil elastase (Homo sapiens, UniProt P08246); experiment: Binding affinity for enzyme human leukocyte HLE
T4 sequence (P08246 whole entry): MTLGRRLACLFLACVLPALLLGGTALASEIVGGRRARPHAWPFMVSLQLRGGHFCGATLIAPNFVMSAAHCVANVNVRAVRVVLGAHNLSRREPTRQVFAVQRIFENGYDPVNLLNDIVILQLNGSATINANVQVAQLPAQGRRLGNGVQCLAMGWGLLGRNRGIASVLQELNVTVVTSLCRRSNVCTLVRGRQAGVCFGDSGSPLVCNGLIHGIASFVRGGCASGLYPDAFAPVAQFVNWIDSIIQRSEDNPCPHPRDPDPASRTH

NS3 [6] = target: T1, NS3; experiment: Binding affinity for enzyme K136R; parameters: species or system Hepacivirus hominis
NS3 [7] = target: T2, NS3; experiment: Binding affinity for enzyme NS3 protease wild-type; parameters: species or system Hepacivirus hominis; outline: as §3
[8] = target: Hepatitis C virus serine protease, NS3/NS4A (Hepatitis C virus, UniProt D2K2A8+A3EZI9); experiment: as §1; format: protein-complex assay, Hepacivirus hominis; outline: as §2

In the case of `CC(C)C[C@H](NC(=O)[C@@H](NC(=O)OCc1ccccc1)C(C)C)C(=O)N[C@@H](CS)C(=O)NCCc1ccccc1` (Cbz-Val-Leu-Cys-NHPhenethyl), the pIC50 [1] was < 3.40.

`CC(=O)N[C@@H](CC(=O)O)C(=O)N[C@@H](CCC(=O)O)C(=O)N[C@H](C(=O)N[C@@H](CCC(=O)O)C(=O)N[C@@H](CC1CCCCC1)C(=O)N[C@@H](CS)C(=O)NCc1ccccc1)C(c1ccccc1)c1ccccc1` (Ac-DE[Dip]E[Cha]C-NHBn) gave a pIC50 [1] of 6.60.

`CC(C)C[C@H](NC(=O)C(CCC(=O)O)NC(=O)OC(C)(C)C)C(=O)N[C@@H](CS)C(=O)NCCc1ccccc1` (stereo partly drawn) (Boc-[ξE]-Leu-Cys-NHPhenethyl) was tested, and the pIC50 [1] was 4.57.

Compound `CC(=O)N[C@@H](CC(=O)O)C(=O)N[C@@H](CCC(=O)O)C(=O)N[C@H](C(=O)N[C@@H](CCC(=O)O)C(=O)N[C@@H](CC1CCCCC1)C(=O)N[C@@H](CS)C(=O)NCCCc1ccccc1)C(c1ccccc1)c1ccccc1` (Ac-DE[Dip]E[Cha]C-{NH(CH2)3Ph}) has a pIC50 [1] of 6.68.

In the case of `CC(C)COC(=O)NC(CCC(=O)O)C(=O)N[C@@H](CC(C)C)C(=O)NC(CS)C(=O)NCCc1ccc(C(=O)O)cc1Cl` (stereo partly specified), the pIC50 [1] was 6.15.

`CC(C)COC(=O)NC(C(=O)N[C@@H](CC(C)C)C(=O)NC(CC(F)F)C(=O)NCCc1ccc(C(=O)O)cc1Cl)C(C)C` (stereo partly specified) showed a pKi (NS3 [2]) of 5.64, a pKi (NS3 [3]) of 5.68 and a pKi (NS3 [4]) of 5.40.

In the case of `CC(=O)N[C@@H](CC(=O)O)C(=O)N[C@@H](CCC(=O)O)C(=O)N[C@H](C(=O)N[C@@H](CCC(=O)O)C(=O)N[C@@H](CC1CCCCC1)C(=O)N[C@@H](CC(F)F)C(=O)O)C(c1ccccc1)c1ccccc1` (Ac-DE[Dip]E[Cha][Abu(4,4-F2)]-OH), the pIC50 [1] was 7.40.

With `CC(C)COC(=O)NC(CCC(=O)O)C(=O)N[C@@H](CC(C)C)C(=O)NC(CS)C(=O)NCCc1ccccc1` (stereo partly specified) the pIC50 [1] was 4.72.

Work on `CC(=O)N[C@@H](CC(=O)O)C(=O)N[C@@H](CCC(=O)O)C(=O)N[C@H](C(=O)N[C@@H](CCC(=O)O)C(=O)N[C@@H](CC1CCCCC1)C(=O)N[C@@H](CS)C(=O)NCCc1ccccc1)C(c1ccccc1)c1ccccc1` (Ac-DE[Dip]E[Cha]C-NHPhenethyl) yielded a pIC50 [1] of 8.15.

With `CC(=O)N[C@@H](CC(=O)O)C(=O)N[C@@H](CCC(=O)O)C(=O)N[C@H](C(=O)N[C@@H](CCC(=O)O)C(=O)N[C@@H](CC1CCCCC1)C(=O)N[C@@H](CS)C(=O)N(C)CCc1ccccc1)C(c1ccccc1)c1ccccc1` (Ac-DE[Dip]E[Cha]C-{N(Me)CH2CH2Ph}) the pIC50 [1] was 4.15.

Work on `COC(=O)c1ccc(CCNC(=O)C(CS)NC(=O)[C@H](CC(C)C)NC(=O)C(CCC(=O)O)NC(=O)OCC(C)C)c(Cl)c1` (stereo partly specified) yielded a pIC50 [1] of 5.49.

With `CC(C)COC(=O)NC(CCC(=O)O)C(=O)N[C@@H](CC(C)C)C(=O)NC(CC(F)F)C(=O)NCCc1ccc(C(=O)O)cc1Cl` (stereo partly specified) the pKi (NS3 [5]) was 5.89, the pKi (Neutrophil elastase) was < 4.00 and the pKi (NS3 [6]) was 6.05. For the same compound, the pKi (NS3 [7]) was 6.22.

With `CC(C)C[C@H](NC(=O)C(CCC(=O)O)NC(=O)OC(C)(C)C)C(=O)N[C@@H](CS)C(=O)NCCc1ccccc1Cl` (stereo partly specified) the pIC50 [1] was 5.19.

With `CC(=O)N[C@@H](CC(=O)O)C(=O)N[C@@H](CCC(=O)O)C(=O)N[C@H](C(=O)N[C@@H](CCC(=O)O)C(=O)N[C@@H](CC1CCCCC1)C(=O)N[C@@H](CC(F)F)C(=O)NOCc1ccccc1)C(c1ccccc1)c1ccccc1` (Ac-DE[Dip]E[Cha]-X1) the pIC50 [1] was 7.40.

In the case of `COC(=O)c1ccc(CCNC(=O)C(CS)NC(=O)[C@H](CC(C)C)NC(=O)C(CCC(=O)O)NC(=O)OCC(C)C)cc1` (stereo partly specified), the pIC50 [1] was 4.77.

Work on `COC(=O)c1cccc(CCNC(=O)C(CS)NC(=O)[C@H](CC(C)C)NC(=O)C(CCC(=O)O)NC(=O)OCC(C)C)c1` (stereo partly specified) yielded a pIC50 [1] of 4.60.

With `CC(=O)N[C@@H](CC(=O)O)C(=O)N[C@@H](CCC(=O)O)C(=O)N[C@H](C(=O)N[C@@H](CCC(=O)O)C(=O)N[C@@H](CC1CCCCC1)C(=O)N[C@@H](CC(F)F)C(=O)C(=O)NCc1ccccc1)C(c1ccccc1)c1ccccc1` (Ac-DE[Dip]E[Cha][X4]-NHBn) the pIC50 [1] was 8.70.

For `CC(C)C[C@H](NC(=O)C(CCC(=O)O)NC(=O)OC(C)(C)C)C(=O)N[C@@H](CS)C(=O)NCc1ccccc1` (stereo partly drawn) (Boc-[ξE]-Leu-Cys-NHBn), the pIC50 [1] was < 3.70.

`CC(C)COC(=O)NC(CCC(=O)O)C(=O)N[C@@H](CC(C)C)C(=O)NC(CS)C(=O)NCCc1cccc(C(=O)O)c1` (stereo partly specified) showed a pIC50 [1] of 5.04.

Compound `COC(=O)c1ccccc1CCNC(=O)C(CS)NC(=O)[C@H](CC(C)C)NC(=O)C(CCC(=O)O)NC(=O)OCC(C)C` (stereo partly specified) has a pIC50 [1] of 4.27.

For `CC(=O)N[C@@H](CC(=O)O)C(=O)N[C@@H](CCC(=O)O)C(=O)N[C@H](C(=O)N[C@@H](CCC(=O)O)C(=O)N[C@@H](CC1CCCCC1)C(=O)N[C@@H](CS)C(=O)NCCc1ccccc1Cl)C(c1ccccc1)c1ccccc1` (Ac-DE[Dip]E[Cha]C-X2), the pIC50 [1] was 8.70.

In the case of `CC(C)C[C@H](NC(=O)C(CCC(=O)O)NC(=O)OC(C)(C)C)C(=O)NC(CC(F)F)C(=O)NCCc1ccccc1Cl` (stereo partly specified), the pKi (NS3 [5]) was 4.87, the pKi (Neutrophil elastase) was < 4.00 and the pKi (NS3 [6]) was 5.08. The pKi (NS3 [7]) was 5.14.

`CC(C)C[C@H](NC(=O)[C@@H](NC(=O)OC(C)(C)C)C(C)C)C(=O)N[C@@H](CC(F)F)C(=O)C(=O)O` showed a pIC50 [8] of 6.34.

With `CC(C)COC(=O)NC(CCC(=O)O)C(=O)N[C@@H](CC(C)C)C(=O)NC(CS)C(=O)NCCc1ccccc1C(=O)O` (stereo partly specified) the pIC50 [1] was < 4.00.

`CC(=O)N[C@@H](CC(=O)O)C(=O)N[C@@H](CCC(=O)O)C(=O)N[C@H](C(=O)N[C@@H](CCC(=O)O)C(=O)N[C@@H](CC1CCCCC1)C(=O)N[C@@H](CC(F)F)C(=O)NCCc1ccccc1)C(c1ccccc1)c1ccccc1` (Ac-DE[Dip]E[Cha][Abu(4,4-F2)]-NHPhenethyl) showed a pIC50 [1] of 8.40.

`CC(=O)N[C@@H](CC(=O)O)C(=O)N[C@@H](CCC(=O)O)C(=O)N[C@H](C(=O)N[C@@H](CCC(=O)O)C(=O)N[C@@H](CC1CCCCC1)C(=O)N[C@@H](CS)C(=O)NCCC1CCCCC1)C(c1ccccc1)c1ccccc1` (Ac-DE[Dip]E[Cha]C-X5) showed a pIC50 [1] of 5.81.

`CC(=O)N[C@@H](CC(=O)O)C(=O)N[C@@H](CCC(=O)O)C(=O)N[C@H](C(=O)N[C@@H](CCC(=O)O)C(=O)N[C@@H](CC1CCCCC1)C(=O)N[C@@H](CS)C(=O)NC1Cc2ccccc2C1)C(c1ccccc1)c1ccccc1` (Ac-DE[Dip]E[Cha]C-X6) gave a pIC50 [1] of 5.77.

In the case of `CC(C)C[C@H](NC(=O)[C@H](CCC(=O)O)NC(=O)OC(C)(C)C)C(=O)N[C@@H](CS)C(=O)O` (Boc-Glu-Leu-Cys-OH), the pIC50 [1] was < 3.70.
